Compound activity: PubChem, Sanford-Burnham Center for Chemical Genomics
Compounds with a hit are over-represented: about 1.9% of the library has one in this group of screens.
FAS TE block – FAS thioesterase (human) inhibition; 360,000 tested, 0.67% active; inhibition, % at 15 µM; recombinant FAS-TE, OMFH fluorogenic substrate, fluorescence endpoint; P49327;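 active = compounds whose normalised, plate-corrected inhibition of enzyme fluorescence in the single-dose primary screen is 50% or more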;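 note: 0% = DMSO with enzyme and 100% = substrate without enzyme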
LMPTP inh – blocks human LMPTP phosphatase. P24666. recombinant LMPTP-A, OMFP fluorogenic substrate, fluorescence intensity. inhibition, % at 20 µM. 360,000 tested, 0.22% active. AID 651560;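 active = compounds that cut the enzyme signal by at least half of the control window in the single-dose screen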;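 note: plate controls were DMSO wells with enzyme plus substrate for no effect and substrate without enzyme for full effect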
Target sequence (P24666 whole entry, looked up): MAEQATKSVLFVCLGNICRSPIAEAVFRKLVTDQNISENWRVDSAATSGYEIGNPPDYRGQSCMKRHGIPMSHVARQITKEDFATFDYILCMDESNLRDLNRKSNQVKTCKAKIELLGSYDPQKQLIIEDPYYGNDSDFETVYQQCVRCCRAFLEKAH
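material = LMPTP-A | quantity = 0.625 nM enzyme | reagent = OMFP substrate, 400 µM final | buffer or medium = Bis-Tris pH 6.0, DTT, detergent | detection = endpoint fluorescence intensity from OMFP dephosphorylation | dosing = single 20 µM dose | read-out basis = % inhibition relative to no-enzyme and uninhibited control wells | control set = no-enzyme and uninhibited controls | timing = 50 min at room temperature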
STEP block – inhibitors of human striatal-enriched phosphatase STEP; P54829; recombinant STEP, OMFP fluorogenic substrate, fluorescence; inhibition, % at 20 µM; 360,000 tested, 0.25% active;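 active = inhibition at 20 µM, scaled per plate between control wells, above about 37%, limit read from the data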;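 note: 0% = DMSO with enzyme and substrate and 100% = substrate only without enzyme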
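Measure: Control-normalized % inhibition with plate pattern correction | Test system: STEP phosphatase, cell-free reaction | Medium: pH 6.0 Bis-Tris with DTT and Tween 20 | Technique: Fluorescence, 480/540 nm | Times: Reaction 20 min, ambient temperature | Doses: Single compound dose of 20 µM, 1% DMSO final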
Scp-1 inhibitor – blocks human Scp-1 phosphatase activity. Recombinant Scp1, phosphopeptide, malachite green phosphate absorbance. inhibition, % at 20 µM. 340,000 tested, 0.88% active;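 active = inhibition above about 50% at 20 µM, limit read from the data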;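 note: plate controls were DMSO wells with enzyme for no effect and wells lacking enzyme for full effect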
Target sequence (Q9GZU7 76-261 limits assumed): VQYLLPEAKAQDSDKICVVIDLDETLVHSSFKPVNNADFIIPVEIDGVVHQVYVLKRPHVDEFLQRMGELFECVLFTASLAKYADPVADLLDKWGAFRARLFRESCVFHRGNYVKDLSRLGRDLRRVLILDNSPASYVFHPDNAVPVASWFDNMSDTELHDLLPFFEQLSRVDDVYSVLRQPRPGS
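Test system: SCP-1 catalytic domain; Buffer or medium: Acidic Tris acetate buffer with magnesium and detergent; Also added: Phosphorylated 17-residue peptide substrate; Compound: single 20 µM dose, 1% DMSO; Schedule: enzyme reaction 45 min at room temperature, colour 5 min, stabilisation 30 min; Signal: Phosphate-binding colour reagent, absorbance read at 630 nm.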
SUMO1-SIM PPI – alters human SUMO1 binding to SIM partners; inhibition, % at 20 µM; 360,000 tested, 0.33% active; AID 602429; SUMO1 binding to a labelled peptide, TR-FRET, 1 h; in the data active = inhibition above about 37%
Target sequence (P63165 whole entry, looked up): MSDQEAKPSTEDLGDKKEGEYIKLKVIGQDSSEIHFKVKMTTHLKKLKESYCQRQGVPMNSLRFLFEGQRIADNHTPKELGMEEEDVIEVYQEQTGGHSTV
Scp1 confirm – Scp-1 (human) inhibition, single-dose confirmed. shares compounds with Scp-1 inhibitor. recombinant SCP-1 catalytic domain, phosphate release, malachite green absorbance. inhibition, % at 20 µM. 2,500 tested, 61% active;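 note: plate controls were DMSO with enzyme for no effect and buffer wells lacking enzyme for full effect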
Scp-1 MG ctr – counter-screen for Scp-1 inhibitors: colorimetric interference. Colorimetric interference counterscreen, malachite green absorbance 630 nm. AID 540313. shares compounds with Scp-1 inhibitor. 2,500 tested, under 10 active. apparent inhibition (interference), % at 20 µM;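 note: compounds added after enzyme reaction finished so only phosphate colour detection is probed; plate controls were DMSO wells with completed Scp-1 reaction for no effect and substrate wells lacking enzyme for full effect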
Scp1 DSF – Scp-1 (human) binding by thermal shift; shares compounds with Scp-1 inhibitor; Recombinant SCP1, Sypro Orange thermal shift Tm; thermal shift relative to vanadate control, % at 40 µM; 1,500 tested, 25% active; AID 540329;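 active = substances whose mean melting-temperature shift, as a percentage of the reference inhibitor's shift, reaches about 5.3%, limit read from the data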;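 note: 0% = Tm of DMSO wells and 100% = Tm with sodium orthovanadate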
* = called active by the depositor; x = no result given.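 Rule for the calls, unless noted: active = inhibition of at least 30% at 20 µM; inactive = the rest.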

SMILES	FAS TE block	LMPTP inh	STEP block	Scp-1 inhibitor	SUMO1-SIM PPI	Scp1 confirm	Scp-1 MG ctr	Scp1 DSF
Cc1c(CCC(=O)O)c(=O)oc2cc(OCc3ccccc3Br)ccc12	24	4	3	83*	19	76*	-9	-11
Cc1ccc(C)c(OCCn2nnc3ccccc32)c1	10	0	-1	-4	7	x	x	x
CN(C)C(=O)CCc1ccc2c3c([nH]c2c1)[C@]1(CCC2CCCC2)[C@@H](C(=O)N2CCOCC2)C[C@H](CC(=O)NCc2cccc(C(F)(F)F)c2)C(=O)N1CC3	22	2	1	1	1	x	x	x
CCn1nc([N+](=O)[O-])c2c(-c3nc4ccccc4o3)c(N)n(CCCOC)c2c1=O	7	23	10	85*	18	78*	-10	2
Cc1cc(=O)[nH]c(SCC(=O)Nc2ccc(C(=O)O)cc2)n1	-8	0	-1	-2	1	x	x	x
COc1cccc(NC(=O)C2CCCCC2)c1	-10	0	1	70*	-1	0	-10	x
CC1(C(=O)NS(=O)(=O)c2cccc(F)c2)CCN1C(=O)c1cccc(F)c1 (configuration not stated)	-8	-2	2	x	3	x	x	x
Clc1ccc(SCc2cc(Cl)nc(-c3ccccc3)n2)cc1	26	3	1	-9	-1	x	x	x
Cn1c(=O)c2ncn(CC(=O)Nc3ccc(N4CCOCC4)cc3)c2n(C)c1=O	-7	-2	2	-8	2	x	x	x
C#Cc1ccc([C@H]2C=C(C(=O)O)O[C@@H](OCc3ccc(CO)cc3)C2)cc1	-8	0	5	50*	-6	48*	-16	-2
Nc1ccc(C(=O)Nc2ccc3c(O)cc(S(=O)(=O)O)cc3c2)cc1	-6	21	3	53*	20	46*	-17	11*
O=c1[nH][nH]c2c1[C@H](C1CCCC1)O[C@H](CCc1ccccc1)C2	-44	-1	x	x	8	x	x	x
O=C(OCc1ccccc1)N1Cc2ccnnc2CC1c1ccccc1Br (configuration not stated)	1	0	-1	x	-4	x	x	x
CCC[C@@H]1C=C(C(=O)OCC)[C@H](c2ccccc2)N1S(=O)(=O)c1ccc(C)cc1	39	2	2	x	0	x	x	x
CCOc1ccc(/C=C2/SC(=S)N(CCC(=O)Nc3ccc(C(=O)O)cc3)C2=O)cc1	9	64*	47*	56*	61*	78*	-9	2
C/C=C/C=C/C(=O)[C@@H]1[C@@H]([C@]2(C)OC(=O)C(C)=C2O)[C@H]2/C(=C(O)/C=C/C=C/C)C(=O)[C@]1(C)C(=O)C2(C)O (some centres not stated)	-4	2	5	72*	25	51*	-19	11*
O=C(COC(=O)c1ccccc1C(=O)c1ccc(Cl)c([N+](=O)[O-])c1)NC1CCCCCC1	28	3	5	-9	-7	x	x	x
Cc1nc(NC(=O)C2CC2)sc1C(=O)Nc1ccccc1	-1	0	2	-4	-1	x	x	x
O=C(COC(=O)/C=C/c1ccco1)NCCN1C(=O)CSC1=O	-4	4	6	65*	-7	29	-16	x
CCn1c(CN2CCN(c3ccc(OC)cc3)CC2)nc2cc(S(=O)(=O)N(C)C)ccc21	-1	2	1	-7	7	x	x	x
Cc1ccc(NC(=O)Cn2c(O)c(N=NC(=O)c3cc4ccccc4cc3O)c3ccccc32)cc1	-5	18	2	22	-3	x	x	x
Cc1nc([N+](=O)[O-])cn1CC(=O)Nc1ccc(F)c(Cl)c1	6	0	-1	1	-1	x	x	x
C[n+]1ccc(C(=O)N/N=C/c2ccco2)cc1	-16	-3	1	60*	-10	-21	-15	x
Cc1cc2c(=Cc3ccc(N(C)C)cc3)c3ccccc3n2[n+]1C	-1	45	24	-5	-134	x	x	x
COc1ccc(-n2cnnc2SCC(=O)NC2CCCc3ccccc32)cc1 (configuration not stated)	-3	-1	1	1	-1	x	x	x
SMILES	FAS TE block	LMPTP inh	STEP block	Scp-1 inhibitor	SUMO1-SIM PPI	Scp1 confirm	Scp-1 MG ctr	Scp1 DSF
CC1=NOC(=O)/C1=C\c1ccc(-c2ccc(Cl)c(C(=O)O)c2)o1	-4	4	34	67*	18	58*	-18	2
COc1ccc(NC(C)=O)c([N+](=O)[O-])c1[N+](=O)[O-]	-4	-2	-5	-4	-24	x	x	x
COCCCNC(=O)C[C@@H]1C[C@@]2(C(=O)OC)CCCCC=C2N(Cc2ccco2)C1=O	-10	-1	x	x	3	x	x	x
COc1cc(OC)c2ccc(=O)oc2c1C(CC(=O)N1CCCC(C)C1)c1ccc2c(c1)OCO2 (configuration not stated)	10	3	6	56*	2	54*	-9	-3
COc1ccc(-c2noc(CN3CCN(c4ccccc4)CC3)n2)cc1	21	1	-3	68*	1	-15	-12	x
CCOC(=O)C(C)N1C(=O)S/C(=C\c2ccc(-c3ccccc3C(=O)O)o2)C1=O (configuration not stated)	-2	6	26	52*	46*	53*	-12	11*
CNc1cc(C(F)(F)F)nc(-c2ccccn2)n1	-9	0	-1	-2	4	x	x	x
CC(/C=C/c1ccco1)=N\NC(=O)c1cc(C)[nH]n1	-8	0	-2	52*	4	24	-8	x
O=C(CN1C(=O)/C(=C/c2ccc(Cl)cc2)SC1=S)NC1C=CS(=O)(=O)C1 (configuration not stated)	-1	7	1	5	-13	x	x	x
CCOC(=O)N1CCC(NC(=O)c2cccc3c2C(=O)N(c2ccc(OC)cc2)C3)CC1	2	3	4	52*	8	49*	-10	3
C=CCNc1nc(C(=O)OCC(=O)c2cccc(Br)c2)cs1	1	9	4	57*	2	60*	-18	11*
CC(C)C[C@H]1CNC(=O)C(=O)N1C[C@H](C)NC(=O)Cc1ccccc1	-9	-2	0	-6	-6	2	-5	x
c1ccc(-c2csc3ncnc(NCCCN4CCOCC4)c23)cc1	-10	0	-1	0	3	x	x	x
CCCCCCCCN1C(=O)[C@H](CC(=O)NCc2cccs2)C[C@@]2(C(=O)OC)CC(C)(C)CC=C12	x	7	x	x	5	x	x	x
Cc1ccc(C(=O)CSC2=C(C#N)C(c3ccco3)CC(=O)N2)c(C)c1 (configuration not stated)	0	2	7	61*	-11	56*	-11	2
C[C@H](CO)N1C[C@H](C)[C@@H](CN(C)C(=O)Nc2ccc(C(F)(F)F)cc2)Oc2ccc(NC(=O)C3CC3)cc2C1=O	-6	1	1	56*	1	-3	-21	x
O=C(N/N=C/C(Cl)=C/c1ccc([N+](=O)[O-])cc1)C(=O)Nc1ccc(C(=O)O)cc1	6	22	34	85*	3	62*	-16	-3
